Test results as given in ChEMBL document CHEMBL1129435, “Acyclic nucleotide analogs derived from 8-azapurines: synthesis and antiviral activity” (J Med Chem, 1996).
Values after ≈ are worked out from the molar mass of the structure shown.

tested on: Moloney murine sarcoma virus; assay: Compound was tested for anti-retroviral activity against moloney murine sarcoma virus (MSV) in murine C3H/3T3 embryo fibroblast cell culture; type: functional, organism-based; conditions: not given
Summary of the method: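 C3H/3T3 fibroblasts were seeded at 5 × 10⁵ cells/mL. After 24 h they were infected with 80 focus-forming units of MSV for 90-120 min at 37 °C; the virus came from tumours induced by intramuscular inoculation of 3-day-old NMRI mice. The medium was then replaced with fresh medium containing various compound concentrations. Transformation was scored microscopically after 6 days.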

Going from `C[C@H](Cn1nnc2c(O)nc(N)nc21)OCP(=O)(O)O` to `Nc1nc(N)c2nnn(C[C@@H](CO)OCP(=O)(O)O)c2n1`, the IC50 rises from 0.43 µg/mL (≈ 1.41 µM) to 1 µg/mL (≈ 3.13 µM) (2.3-fold).

Going from `Nc1ncnc2c1nnn2C[C@H](O)CO` to `C[C@H](Cn1nnc2c(N)ncnc21)OCP(=O)(O)O`, the IC50 falls from > 100 µg/mL to 0.85 µg/mL (≈ 2.95 µM).

Compared with `Cc1cn([C@H]2C[C@H](N=[N+]=[N-])[C@@H](CO)O2)c(=O)[nH]c1=O` [ZIDOVUDINE], `Nc1nc(N)c2nnn(C[C@@H](CF)OCP(=O)(O)O)c2n1` is 740-fold higher in IC50: 0.02 µg/mL (≈ 0.0748 µM) for the first, 14.9 µg/mL (≈ 46.4 µM) for the second.

tested on: Human immunodeficiency virus 1; assay: Inhibition of human immunodeficiency virus-1 (HIV-1) induced cytopathicity in CEM cells; type: functional, organism-based; conditions: Human immunodeficiency virus 1, CCRF-CEM
Summary of the method: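 CEM cells (~3 × 10⁵ cells/mL) were infected with HIV-1(IIIB) at 100 CCID50 per µL. Infected cells were plated with compound dilutions and incubated 4 days at 37 °C. Giant cell formation was then examined microscopically.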

Compared with `C[C@H](Cn1nnc2c(O)nc(N)nc21)OCP(=O)(O)O`, `Nc1nc(N)c2nnn(C[C@@H](CO)OCP(=O)(O)O)c2n1` is higher in IC50: 2 µg/mL (≈ 6.57 µM) for the first, > 100 µg/mL for the second.

First: Nc1ncnc2c1nnn2C[C@H](O)CO
Second: C[C@H](Cn1nnc2c(N)ncnc21)OCP(=O)(O)O
The IC50 of the first is higher: > 100 µg/mL for the first, 7 µg/mL (≈ 24.3 µM) for the second.

First: Cc1cn([C@H]2C[C@H](N=[N+]=[N-])[C@@H](CO)O2)c(=O)[nH]c1=O [ZIDOVUDINE]
Second: Nc1nc(N)c2nnn(C[C@@H](CF)OCP(=O)(O)O)c2n1
The IC50 of the first is 10000-fold lower: 0.005 µg/mL (≈ 0.0187 µM) for the first, 50 µg/mL (≈ 156 µM) for the second.

tested on: Human immunodeficiency virus 2; assay: Inhibition of human immunodeficiency virus-2 (HIV-2) induced cytopathicity in CEM cells; type: functional, organism-based; conditions: Human immunodeficiency virus 2, CCRF-CEM

Compared with `C[C@H](Cn1nnc2c(O)nc(N)nc21)OCP(=O)(O)O`, `Nc1nc(N)c2nnn(C[C@@H](CO)OCP(=O)(O)O)c2n1` is higher in IC50: 2 µg/mL (≈ 6.57 µM) for the first, > 100 µg/mL for the second.

Compared with `Nc1ncnc2c1nnn2C[C@H](O)CO`, `C[C@H](Cn1nnc2c(N)ncnc21)OCP(=O)(O)O` is lower in IC50: > 100 µg/mL for the first, 10 µg/mL (≈ 34.7 µM) for the second.

Going from `Cc1cn([C@H]2C[C@H](N=[N+]=[N-])[C@@H](CO)O2)c(=O)[nH]c1=O` [ZIDOVUDINE] to `Nc1nc(N)c2nnn(C[C@@H](CF)OCP(=O)(O)O)c2n1`, the IC50 rises from 0.008 µg/mL (≈ 0.0299 µM) to 50 µg/mL (≈ 156 µM) (6200-fold).

tested on: not listed separately; assay: Antiviral activity against herpes simplex virus-1 KOS in E6SM cell culture; type: functional, cell-based; conditions: Human alphaherpesvirus 1, E6SM
Summary of the method: (§1)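 Confluent cell monolayers in microtiter trays were inoculated with 100 CCID50 of virus. After 1 h adsorption the residual virus was removed. Cells were then incubated with serial compound concentrations (400, 200, 100, ... µg/mL). Cytopathicity was scored once it was complete in untreated infected controls. The value is the 50% inhibitory concentration, or the concentration reducing plaque formation by 50%, in µg/mL.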

`C[C@H](Cn1nnc2c(O)nc(N)nc21)OCP(=O)(O)O` and `Nc1nc(N)c2nnn(C[C@@H](CO)OCP(=O)(O)O)c2n1` are the same in IC50: 20 µg/mL (≈ 65.7 µM) for the first, 20 µg/mL (≈ 62.7 µM) for the second.

Compared with `Nc1ncnc2c1nnn2C[C@H](O)CO`, `C[C@H](Cn1nnc2c(N)ncnc21)OCP(=O)(O)O` is lower in IC50: > 200 µg/mL for the first, 70 µg/mL (≈ 243 µM) for the second.

With `Nc1nc(N)c2nnn(C[C@@H](CF)OCP(=O)(O)O)c2n1` the IC50 was > 400 µg/mL.

tested on: Human alphaherpesvirus 1; assay: Antiviral activity against thymidine kinase deficient herpes simplex virus-1 HSV-1 TK- B2006 strain in E6SM cell culture; type: functional, organism-based; conditions: Human alphaherpesvirus 1, E6SM; summary of the method: as §1

Compared with `C[C@H](Cn1nnc2c(O)nc(N)nc21)OCP(=O)(O)O`, `Nc1nc(N)c2nnn(C[C@@H](CO)OCP(=O)(O)O)c2n1` is lower in IC50: > 100 µg/mL for the first, 20 µg/mL (≈ 62.7 µM) for the second.

Compared with `Nc1nc(N)c2nnn(C[C@@H](CF)OCP(=O)(O)O)c2n1`, `C[C@H](Cn1nnc2c(N)ncnc21)OCP(=O)(O)O` is lower in IC50: > 400 µg/mL for the first, 70 µg/mL (≈ 243 µM) for the second.

tested on: not listed separately; assay: Antiviral activity against thymidine kinase deficient herpes simplex virus-1 HSV-1 TK- VMW-1837 strain in E6SM cell culture; type: functional, cell-based; conditions: Human alphaherpesvirus 1, E6SM; summary of the method: as §1

Going from `C[C@H](Cn1nnc2c(O)nc(N)nc21)OCP(=O)(O)O` to `Nc1nc(N)c2nnn(C[C@@H](CO)OCP(=O)(O)O)c2n1`, the IC50 rises from 20 µg/mL (≈ 65.7 µM) to 40 µg/mL (≈ 125 µM) (2-fold).

First: Nc1nc(N)c2nnn(C[C@@H](CF)OCP(=O)(O)O)c2n1
Second: C[C@H](Cn1nnc2c(N)ncnc21)OCP(=O)(O)O
The IC50 of the first is higher: > 400 µg/mL for the first, 100 µg/mL (≈ 347 µM) for the second.

tested on: Vaccinia virus; assay: Antiviral activity against vaccinia virus (VV) in E6SM cell culture; type: functional, organism-based; conditions: Orthopoxvirus vaccinia

Compared with `C[C@H](Cn1nnc2c(O)nc(N)nc21)OCP(=O)(O)O`, `Nc1nc(N)c2nnn(C[C@@H](CO)OCP(=O)(O)O)c2n1` is lower in IC50: > 100 µg/mL for the first, 20 µg/mL (≈ 62.7 µM) for the second.

`Nc1nc(N)c2nnn(C[C@@H](CF)OCP(=O)(O)O)c2n1` and `C[C@H](Cn1nnc2c(N)ncnc21)OCP(=O)(O)O` cannot be ordered by IC50: > 400 µg/mL for the first, > 400 µg/mL for the second.

tested on: Human alphaherpesvirus 2; assay: Antiviral activity in herpes simple virus-2 (HSV-2) Lyons strain in E6SM cell culture; type: functional, organism-based; conditions: Human alphaherpesvirus 2, E6SM; summary of the method: as §1

First: C[C@H](Cn1nnc2c(O)nc(N)nc21)OCP(=O)(O)O
Second: Nc1nc(N)c2nnn(C[C@@H](CO)OCP(=O)(O)O)c2n1
The IC50 of the first is 2-fold lower: 20 µg/mL (≈ 65.7 µM) for the first, 40 µg/mL (≈ 125 µM) for the second.

Compound `C[C@H](Cn1nnc2c(N)ncnc21)OCP(=O)(O)O` has an IC50 of 100 µg/mL (≈ 347 µM).

tested on: Human alphaherpesvirus 3; assay: Antiviral activity in TK+ varicella zoster virus (VZV) YS strain in HEL cell culture; type: functional, organism-based; conditions: Human alphaherpesvirus 3, HEL

First: C[C@H](Cn1nnc2c(O)nc(N)nc21)OCP(=O)(O)O
Second: Nc1nc(N)c2nnn(C[C@@H](CO)OCP(=O)(O)O)c2n1
The IC50 of the first is 4.7-fold higher: 28 µg/mL (≈ 92 µM) for the first, 6 µg/mL (≈ 18.8 µM) for the second.

Going from `Nc1ncnc2c1nnn2C[C@H](O)CO` to `C[C@H](Cn1nnc2c(N)ncnc21)OCP(=O)(O)O`, the IC50 falls from > 40 µg/mL to 8 µg/mL (≈ 27.8 µM).

For `Nc1nc(N)c2nnn(C[C@@H](CF)OCP(=O)(O)O)c2n1`, the IC50 was > 50 µg/mL.

tested on: Human betaherpesvirus 5; assay: Antiviral activity against cytomegalovirus (CMV) AD169 strain in HEL cell culture; type: functional, organism-based; conditions: Human betaherpesvirus 5, HEL; summary of the method: as §1

First: C[C@H](Cn1nnc2c(O)nc(N)nc21)OCP(=O)(O)O
Second: Nc1nc(N)c2nnn(C[C@@H](CO)OCP(=O)(O)O)c2n1
The IC50 of the first is 2-fold lower: 50 µg/mL (≈ 164 µM) for the first, 100 µg/mL (≈ 313 µM) for the second.

`Nc1ncnc2c1nnn2C[C@H](O)CO` and `C[C@H](Cn1nnc2c(N)ncnc21)OCP(=O)(O)O` cannot be ordered by IC50: > 100 µg/mL for the first, > 40 µg/mL for the second.

With `Nc1nc(N)c2nnn(C[C@@H](CF)OCP(=O)(O)O)c2n1` the IC50 was > 50 µg/mL.

tested on: Cytomegalovirus; assay: Antiviral activity against cytomegalovirus (CMV) Davis strain in HEL cell culture; type: functional, organism-based; conditions: Human betaherpesvirus 5, HEL; summary of the method: as §1

Going from `C[C@H](Cn1nnc2c(O)nc(N)nc21)OCP(=O)(O)O` to `Nc1nc(N)c2nnn(C[C@@H](CO)OCP(=O)(O)O)c2n1`, the IC50 rises from 35 µg/mL (≈ 115 µM) to 100 µg/mL (≈ 313 µM) (2.9-fold).

`Nc1nc(N)c2nnn(C[C@@H](CF)OCP(=O)(O)O)c2n1` and `C[C@H](Cn1nnc2c(N)ncnc21)OCP(=O)(O)O` cannot be ordered by IC50: > 50 µg/mL for the first, > 40 µg/mL for the second.

tested on: Human alphaherpesvirus 3; assay: Antiviral activity in TK+ varicella zoster virus (VZV) 07/1 strain in HEL cell culture; type: functional, organism-based; conditions: Human alphaherpesvirus 3, HEL

Going from `C[C@H](Cn1nnc2c(O)nc(N)nc21)OCP(=O)(O)O` to `Nc1nc(N)c2nnn(C[C@@H](CO)OCP(=O)(O)O)c2n1`, the IC50 falls from 20 µg/mL (≈ 65.7 µM) to 6 µg/mL (≈ 18.8 µM) (3.3-fold).

First: Nc1ncnc2c1nnn2C[C@H](O)CO
Second: C[C@H](Cn1nnc2c(N)ncnc21)OCP(=O)(O)O
The IC50 of the first is higher: > 40 µg/mL for the first, 5 µg/mL (≈ 17.3 µM) for the second.

For `Nc1nc(N)c2nnn(C[C@@H](CF)OCP(=O)(O)O)c2n1`, the IC50 was > 50 µg/mL.

tested on: Human alphaherpesvirus 3; assay: Antiviral activity in TK+ varicella zoster virus (VZV) OKA strain in HEL cell culture; type: functional, organism-based; conditions: Human alphaherpesvirus 3, HEL

Going from `C[C@H](Cn1nnc2c(O)nc(N)nc21)OCP(=O)(O)O` to `Nc1nc(N)c2nnn(C[C@@H](CO)OCP(=O)(O)O)c2n1`, the IC50 falls from 40 µg/mL (≈ 131 µM) to 9 µg/mL (≈ 28.2 µM) (4.4-fold).

First: Nc1ncnc2c1nnn2C[C@H](O)CO
Second: C[C@H](Cn1nnc2c(N)ncnc21)OCP(=O)(O)O
The IC50 of the first is higher: > 40 µg/mL for the first, 8 µg/mL (≈ 27.8 µM) for the second.

With `Nc1nc(N)c2nnn(C[C@@H](CF)OCP(=O)(O)O)c2n1` the IC50 was > 50 µg/mL.

tested on: Human immunodeficiency virus 1; assay: Inhibition of human immunodeficiency virus-1 (HIV-1) induced cytopathicity in human MT-4 cells; type: functional, organism-based; conditions: Human immunodeficiency virus 1, MT4
Summary of the method: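 MT-4 cells (~4 × 10⁵ cells/mL) were infected with HIV-1(IIIB) at 100 CCID50 per µL. Infected cells were seeded into wells containing compound dilutions and incubated 5 days at 37 °C. Viable cells were then counted by trypan blue exclusion in a blood cell counting chamber.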

Going from `C[C@H](Cn1nnc2c(O)nc(N)nc21)OCP(=O)(O)O` to `Nc1nc(N)c2nnn(C[C@@H](CO)OCP(=O)(O)O)c2n1`, the IC50 rises from 2.42 µg/mL (≈ 7.96 µM) to > 100 µg/mL.

With `C[C@H](Cn1nnc2c(N)ncnc21)OCP(=O)(O)O` the IC50 was 5.2 µg/mL (≈ 18 µM).
